According to ChEMBL document CHEMBL4312005, “Optimization of pyrrolizine-based Schiff bases with 4-thiazolidinone motif: Design, synthesis and investigation of cytotoxicity and anti-inflammatory potency” (Eur J Med Chem, 2020):

How the values were obtained:
MCF7 [1] = assay: Antiproliferative activity against human MCF7 cells assessed as cell viability at 5 uM incubated for 48 hrs by MTT assay (reference value: 100 %); assay type: functional; conditions: MCF7, 48 h, read-out: Activity
Outline: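 Preliminary single-dose screen by MTT assay. MCF-7 cells grown in DMEM/10% FBS were exposed to 5 μM compound for 48 h, and growth% was determined. Values are mean ± S.D., n = 6.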

MCF7 [2] = assay: Antiproliferative activity against human MCF7 cells assessed as reduction in cell growth incubated for 72 hrs by MTT assay; assay type: functional, cell-based; conditions: MCF7, 72 h
Outline: (§1)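 MTT assay on MCF-7, A2780, HT29 and normal MRC5 fibroblast lines (ATCC) grown in DMEM with 10% FBS. Cells exposed to compounds for 72 h, then reduced MTT read at 570 nm.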

A2780 = assay: Antiproliferative activity against human A2780 cells assessed as reduction in cell growth incubated for 72 hrs by MTT assay; assay type: functional, cell-based; conditions: A2780, 72 h; outline: as §1
HT-29 = assay: Antiproliferative activity against human HT-29 cells assessed as reduction in cell growth incubated for 72 hrs by MTT assay; assay type: functional, cell-based; conditions: HT-29, 72 h; outline: as §1
MRC5 = assay: Cytotoxicity against human MRC5 cells assessed as reduction in cell growth incubated for 72 hrs by MTT assay; assay type: cell-based; conditions: MRC5, 72 h; outline: as §1
[3] = Selectivity index, ratio of IC50 for cytotoxicity against human MRC5 cells to IC50 for antiproliferative activity against human MCF7 cells; conditions: MRC5 cells versus MCF7 cells
[4] = Selectivity index, ratio of IC50 for cytotoxicity against human MRC5 cells to IC50 for antiproliferative activity against human A2780 cells; conditions: MRC5 cells versus A2780 cells
[5] = Selectivity index, ratio of IC50 for cytotoxicity against human MRC5 cells to IC50 for antiproliferative activity against human HT-29 cells; conditions: MRC5 cells versus HT-29 cells
[6] = biological target: Prostaglandin G/H synthase 1 (Homo sapiens, UniProt P23219); assay: Inhibition of human COX1 using arachidonic acid as substrate incubated for 2 mins by ELISA method
Rattus norvegicus [7] = assay: Antiinflammatory activity against albino rats assessed as inhibition of carrageenan-induced paw edema at 0.5 mmol, po measured after 2 hrs relative to control; assay type: functional
Outline: (§2)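 Carrageenan rat paw edema (Winter method) in male and female adult albino rats (100-140 g). […] Swelling inhibition expressed as % of control at 2-4 h after carrageenan injection.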

Rattus norvegicus [8] = assay: Antiinflammatory activity against albino rats assessed as inhibition of carrageenan-induced paw edema at 0.5 mmol, po measured after 4 hrs relative to control; assay type: functional; outline: as §2
MCF7 [9] = assay: Cell cycle arrest in human MCF7 cells assessed as subG1 accumulation at 1 uM incubated for 24 hrs by propidium iodide based flow cytometry (reference value: 0.6 to 3 %); assay type: functional
MCF7 [10] = assay: Cell cycle arrest in human MCF7 cells assessed as subG1 accumulation at 5 uM incubated for 24 hrs by propidium iodide based flow cytometry (reference value: 0.6 to 3 %); assay type: functional
MCF7 [11] = assay: Cell cycle arrest in human MCF7 cells assessed as subG1 accumulation at 10 uM incubated for 24 hrs by propidium iodide based flow cytometry (reference value: 0.6 to 3 %); assay type: functional
MCF7 [12] = assay: Cell cycle arrest in human MCF7 cells assessed as G1 accumulation at 1 uM incubated for 24 hrs by propidium iodide based flow cytometry (reference value: 49.6 to 55.1 %); assay type: functional
MCF7 [13] = assay: Cell cycle arrest in human MCF7 cells assessed as G1 accumulation at 5 uM incubated for 24 hrs by propidium iodide based flow cytometry (reference value: 49.6 to 55.1 %); assay type: functional
MCF7 [14] = assay: Cell cycle arrest in human MCF7 cells assessed as G1 accumulation at 10 uM incubated for 24 hrs by propidium iodide based flow cytometry (reference value: 49.6 to 55.1 %); assay type: functional
MCF7 [15] = assay: Cell cycle arrest in human MCF7 cells assessed as S phase accumulation at 1 uM incubated for 24 hrs by propidium iodide based flow cytometry (reference value: 17.3 to 28.5 %); assay type: functional
MCF7 [16] = assay: Cell cycle arrest in human MCF7 cells assessed as S phase accumulation at 5 uM incubated for 24 hrs by propidium iodide based flow cytometry (reference value: 17.3 to 28.5 %); assay type: functional
MCF7 [17] = assay: Cell cycle arrest in human MCF7 cells assessed as S phase accumulation at 10 uM incubated for 24 hrs by propidium iodide based flow cytometry (reference value: 17.3 to 28.5 %); assay type: functional
MCF7 [18] = assay: Cell cycle arrest in human MCF7 cells assessed as G2/M phase accumulation at 1 uM incubated for 24 hrs by propidium iodide based flow cytometry (reference value: 17.2 to 26.8 %); assay type: functional
MCF7 [19] = assay: Cell cycle arrest in human MCF7 cells assessed as G2/M phase accumulation at 5 uM incubated for 24 hrs by propidium iodide based flow cytometry (reference value: 17.2 to 26.8 %); assay type: functional
MCF7 [20] = assay: Cell cycle arrest in human MCF7 cells assessed as G2/M phase accumulation at 10 uM incubated for 24 hrs by propidium iodide based flow cytometry (reference value: 17.2 to 26.8 %); assay type: functional
MCF7 [21] = assay: Induction of apoptosis in human MCF7 cells assessed as viable cells at 1 uM incubated for 24 hrs by annexin V FITC and propidium iodide staining based flow cytometry (reference value: 76 to 95.9 %); assay type: functional; conditions: MCF7, 24 h, read-out: Activity
MCF7 [22] = assay: Induction of apoptosis in human MCF7 cells assessed as viable cells at 5 uM incubated for 24 hrs by annexin V FITC and propidium iodide staining based flow cytometry (reference value: 76 to 95.9 %); assay type: functional; conditions: MCF7, 24 h, read-out: Activity
MCF7 [23] = assay: Induction of apoptosis in human MCF7 cells assessed as viable cells at 10 uM incubated for 24 hrs by annexin V FITC and propidium iodide staining based flow cytometry (reference value: 76 to 95.9 %); assay type: functional; conditions: MCF7, 24 h, read-out: Activity
MCF7 [24] = assay: Induction of apoptosis in human MCF7 cells assessed as early apoptotic cells at 1 uM incubated for 24 hrs by annexin V FITC and propidium iodide staining based flow cytometry (reference value: 0 to 9 %); assay type: functional
MCF7 [25] = assay: Induction of apoptosis in human MCF7 cells assessed as early apoptotic cells at 5 uM incubated for 24 hrs by annexin V FITC and propidium iodide staining based flow cytometry (reference value: 0 to 9 %); assay type: functional
MCF7 [26] = assay: Induction of apoptosis in human MCF7 cells assessed as early apoptotic cells at 10 uM incubated for 24 hrs by annexin V FITC and propidium iodide staining based flow cytometry (reference value: 0 to 9 %); assay type: functional
MCF7 [27] = assay: Induction of apoptosis in human MCF7 cells assessed as late apoptotic cells at 1 uM incubated for 24 hrs by annexin V FITC and propidium iodide staining based flow cytometry (reference value: 0 to 2.5 %); assay type: functional
MCF7 [28] = assay: Induction of apoptosis in human MCF7 cells assessed as late apoptotic cells at 5 uM incubated for 24 hrs by annexin V FITC and propidium iodide staining based flow cytometry (reference value: 0 to 2.5 %); assay type: functional
MCF7 [29] = assay: Induction of apoptosis in human MCF7 cells assessed as late apoptotic cells at 10 uM incubated for 24 hrs by annexin V FITC and propidium iodide staining based flow cytometry (reference value: 0 to 2.5 %); assay type: functional
MCF7 [30] = assay: Induction of apoptosis in human MCF7 cells assessed as necrotic cells at 1 uM incubated for 24 hrs by annexin V FITC and propidium iodide staining based flow cytometry (reference value: 4.1 to […]); assay type: functional
MCF7 [31] = assay: Induction of apoptosis in human MCF7 cells assessed as necrotic cells at 5 uM incubated for 24 hrs by annexin V FITC and propidium iodide staining based flow cytometry (reference value: 4.1 to […]); assay type: functional
MCF7 [32] = assay: Induction of apoptosis in human MCF7 cells assessed as necrotic cells at 10 uM incubated for 24 hrs by annexin V FITC and propidium iodide staining based flow cytometry (reference value: 4.1 to […]); assay type: functional
Rattus norvegicus [33] = assay: Antiinflammatory activity against albino rats assessed as inhibition of carrageenan-induced paw edema at 15 mg/kg, po measured after 2 hrs relative to control; assay type: functional
Outline: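 Winter carrageenan rat paw oedema model in adult albino rats of both sexes (100-140 g). Compounds given orally before carrageenan injection into the paw. Oedema inhibition % versus untreated control read at 2-4 h post-carrageenan. Significance versus control was tested at P < 0.05, 0.01 and 0.001. Animal work approved by the Umm Al-Qura University pharmacy ethics committee.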

Rattus norvegicus [34] = assay: Antiinflammatory activity against albino rats assessed as inhibition of carrageenan-induced paw edema at 15 mg/kg, po measured after 4 hrs relative to control; assay type: functional; outline: as §2
Rattus norvegicus [35] = assay: Antiinflammatory activity against albino rats assessed as inhibition of carrageenan-induced paw edema at 25 mg/kg, po measured after 2 hrs relative to control; assay type: functional; outline: as §2
Rattus norvegicus [36] = assay: Antiinflammatory activity against albino rats assessed as inhibition of carrageenan-induced paw edema at 25 mg/kg, po measured after 4 hrs relative to control; assay type: functional; outline: as §2

Chain of Prostaglandin G/H synthase 1 (P23219 whole entry): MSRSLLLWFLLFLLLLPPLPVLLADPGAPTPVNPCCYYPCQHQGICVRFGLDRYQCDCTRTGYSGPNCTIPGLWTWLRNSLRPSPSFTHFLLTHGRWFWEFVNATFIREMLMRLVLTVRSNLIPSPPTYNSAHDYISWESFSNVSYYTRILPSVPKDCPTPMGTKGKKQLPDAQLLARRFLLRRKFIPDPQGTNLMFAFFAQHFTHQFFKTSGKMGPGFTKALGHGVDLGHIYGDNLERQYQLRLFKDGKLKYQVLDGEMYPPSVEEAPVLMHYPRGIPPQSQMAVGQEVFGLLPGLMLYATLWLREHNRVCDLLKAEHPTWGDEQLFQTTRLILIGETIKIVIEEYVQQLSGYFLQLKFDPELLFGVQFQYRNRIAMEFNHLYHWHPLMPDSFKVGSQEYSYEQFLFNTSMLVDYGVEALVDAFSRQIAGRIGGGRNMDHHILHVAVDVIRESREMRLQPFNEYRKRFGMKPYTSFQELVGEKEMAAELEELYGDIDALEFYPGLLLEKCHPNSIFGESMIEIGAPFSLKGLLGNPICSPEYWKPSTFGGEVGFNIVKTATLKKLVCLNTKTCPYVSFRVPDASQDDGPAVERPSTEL

Structure (SMILES)	viability at 5 µM (MCF7 [1])	IC50 (MCF7 [2])	IC50 (A2780)	IC50 (HT-29)	IC50 (MRC5)	selectivity ratio [3]	selectivity ratio [4]	selectivity ratio [5]	IC50 [6]	inhibition (INH) (Rattus norvegicus [7])	inhibition (INH) (Rattus norvegicus [8])	Activity (MCF7 [9])	Activity (MCF7 [10])	Activity (MCF7 [11])	Activity (MCF7 [12])	Activity (MCF7 [13])	Activity (MCF7 [14])	Activity (MCF7 [15])	Activity (MCF7 [16])	Activity (MCF7 [17])	other results
N#Cc1c(/N=C/c2ccc(O)cc2)c(C(=O)Nc2ccc(Br)cc2)n2c1CCC2	69%	0.49 µM	0.47 µM	14.5 µM	25 µM	2 to 52	2 to 52	2 to 52	72 µM	28.15%	44.51%	0.4%	0.4%	0.8%	31.7%	28.9%	27.9%	54.1%	49.7%	51.9%	Activity (MCF7 [18]): 14.2%; Activity (MCF7 [19]): 22%; Activity (MCF7 [20]): 19.8%; viability at 1 µM (MCF7 [21]): 65.7%; viability at 5 µM (MCF7 [22]): 66.3%; viability at 10 µM (MCF7 [23]): 69.2%; Activity (MCF7 [24]): 10.2%; Activity (MCF7 [25]): 8.6%; Activity (MCF7 [26]): 5%; Activity (MCF7 [27]): 9.8%; Activity (MCF7 [28]): 7.4%; Activity (MCF7 [29]): 5.2%; Activity (MCF7 [30]): 14.3%; Activity (MCF7 [31]): 17.8%; Activity (MCF7 [32]): 20.6%
N#Cc1c(/N=C/c2ccco2)c(C(=O)Nc2ccc(Br)cc2)n2c1CCC2	64%	6.89 µM	12.2 µM	2.04 µM	15.7 µM	1 to 10	1 to 10	1 to 10	13.2 µM	18.83%	35.79%	1.1%	0.4%	0.4%	24.5%	25.5%	25%	53.7%	53.6%	51.5%	Activity (MCF7 [18]): 22.1%; Activity (MCF7 [19]): 21.8%; Activity (MCF7 [20]): 23%; viability at 1 µM (MCF7 [21]): 67%; viability at 5 µM (MCF7 [22]): 67%; viability at 10 µM (MCF7 [23]): 71.2%; Activity (MCF7 [24]): 12.8%; Activity (MCF7 [25]): 11.5%; Activity (MCF7 [26]): 7.2%; Activity (MCF7 [27]): 8.8%; Activity (MCF7 [28]): 6.3%; Activity (MCF7 [29]): 5.3%; Activity (MCF7 [30]): 11.4%; Activity (MCF7 [31]): 15.2%; Activity (MCF7 [32]): 16.4%
COc1ccc2c(c1)c(CC(=O)O)c(C)n2C(=O)c1ccc(Cl)cc1 [INDOMETHACIN]																					inhibition in vivo at 15 mg/kg (Rattus norvegicus [33]): 32.3%; inhibition in vivo at 15 mg/kg (Rattus norvegicus [34]): 56.4%
Cc1ccc(-c2cc(C(F)(F)F)nn2-c2ccc(S(N)(=O)=O)cc2)cc1 [CELECOXIB]																					inhibition in vivo at 25 mg/kg (Rattus norvegicus [35]): 37%; inhibition in vivo at 25 mg/kg (Rattus norvegicus [36]): 67.4%
